This assay deals with Mycolicibacterium smegmatis. As to the kind of experiment: Antimycobacterial activity against Mycobacterium smegmatis after 24 hrs by microplate alamar blue assay. It counts as functional. Summed up: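 Alamar blue viability read-out in 96-well microplates, following an earlier described method; test materials dissolved in DMSO at an initial 0.4 mg/mL; kanamycin positive control at 0.1 mg/mL; M. smegmatis strain preincubated 48 h before incubation with test materials.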

Converted amounts (≈) assume the structure as drawn.

A word on the MIC: it is the smallest concentration in the dilution series that meets the test's criterion for growth inhibition. High values mean a less susceptible organism, low ones a more susceptible organism. `CC(=O)O[C@@]12[C@H](O)[C@@H](C)[C@@]3(O)[C@@H](C=C(CO)C[C@]4(O)C(=O)C(C)=C[C@@H]34)[C@@H]1C2(C)C`: the MIC is over 400 µg/mL.
The molecule `CC1=C2C(=C[C@H]3[C@]4(C)CCCC(C)(C)[C@H]4CC[C@]34O[C@H]24)OC1=O` came in with an MIC of over 400 µg/mL.
The value for `CC1(C)CCC[C@]2(C)[C@@H]1CC[C@@]13O[C@@H]1C1=C(CO)C(=O)OC1=C[C@@H]23` was 100 µg/mL (≈ 303 µM).
Regarding `CC1(C)CCC[C@]2(C)[C@@H]1CC[C@@]13O[C@@H]1C1=C(CO)C(=O)O[C@]14O[C@@H]4[C@@H]23`, it took 1.5 µg/mL (≈ 4.33 µM) to inhibit growth (MIC).
Consider `CC1=C2[C@@H](O)[C@@]3(O)CC[C@@H]4C(C)(C)CCC[C@@]4(C)[C@@H]3[C@@H](O)[C@H]2OC1=O`, for which the minimal inhibitory concentration (MIC) was over 400 µg/mL.
`CC(=O)O[C@@]12C[C@@H](C)[C@@]3(O)[C@@H](C=C(CO[C@@H]4O[C@H](CO)[C@@H](O)[C@H](OC(=O)c5cc(O)c(O)c(O)c5)[C@H]4O)C[C@]4(O)C(=O)C(C)=C[C@@H]34)[C@@H]1C2(C)C` came in with a minimum inhibitory concentration (MIC) of over 400 µg/mL.
For the molecule `CC(=O)O[C@@]12C[C@](C)(O)[C@H]3[C@@H](C=C(CO)C[C@]4(O)C(=O)C(C)=C[C@@H]34)[C@@H]1C2(C)C`, the MIC was over 400 µg/mL.
`CC1=C2[C@@H](OC1=O)C(=O)[C@H]1[C@]3(C)CCCC(C)(C)[C@H]3CC[C@@]1(O)[C@H]2O`: the MIC amounted to 300 µg/mL (≈ 861 µM).
Take `CC1(C)C(=O)CC[C@]2(C)[C@@H]1C[C@H](O)C1=CC3=C(CO)C(=O)O[C@@H]3[C@@H](O)[C@H]12`: the MIC was over 400 µg/mL.
For the molecule `CC(=O)O[C@@]12C[C@@H](C)[C@@]3(O)[C@@H](C=C(CO[C@@H]4O[C@H](CO)[C@@H](OC(=O)c5cc(O)c(O)c(O)c5)[C@H](O)[C@H]4O)C[C@]4(O)C(=O)C(C)=C[C@@H]34)[C@@H]1C2(C)C`, the MIC is over 400 µg/mL.
In the case of `CC1=C2C=C3[C@@H](O)C[C@@H]4C(C)(C)CCC[C@@]4(C)[C@@H]3[C@@H](O)[C@@]2(O)OC1=O`, it took 400 µg/mL (≈ 1150 µM) to inhibit growth (MIC).
`CC1(C)CCC[C@]2(C)[C@@H]1CCC1=CC3=C(CO)C(=O)O[C@]3(O)[C@H](O)[C@H]12` had an MIC of 200 µg/mL (≈ 574 µM).
For the molecule `CC(=O)O[C@@]12C[C@@H](C)[C@@]3(O)[C@@H](C=C(C=O)C[C@]4(O)C(=O)C(C)=C[C@@H]34)[C@@H]1C2(C)C`, the MIC is over 400 µg/mL.
The value for `CC1=C[C@H]2[C@@]3(O)[C@H](C)CC(=O)[C@@H](C(C)C)[C@@H]3C=C(CO)C[C@]2(O)C1=O` was over 400 µg/mL.
For `CC1(C)CCC[C@]2(C)[C@@H]1CC[C@]1(O)[C@H](O)C3=C(CO)C(=O)OC3=C[C@@H]21`, the MIC was over 400 µg/mL.
The value for `CC1(C)CCC[C@]2(C)[C@@H]1C[C@H](O)C1=CC3=C(CO)C(=O)O[C@]3(O)[C@H](O)[C@H]12` was over 400 µg/mL; that for `CC(=O)O[C@@]12C[C@@H](C)[C@@]3(O)[C@@H](C=C(C(=O)O)C[C@]4(O)C(=O)C(C)=C[C@@H]34)[C@@H]1C2(C)C` was over 400 µg/mL.
In turn, `CC1(C)C(=O)CC[C@]2(C)[C@@H]1CCC1=CC3=C(CO)C(=O)O[C@@H]3[C@@H](O)[C@H]12` came in with an MIC of over 400 µg/mL.
Take `CC(=O)O[C@@]12C[C@@H](C)[C@@]3(O)[C@@H](C=C(CO[C@@H]4O[C@H](CO)[C@@H](O)[C@H](O)[C@H]4O)C[C@]4(O)C(=O)C(C)=C[C@@H]34)[C@@H]1C2(C)C` [FISCHEROSIDES A]: the MIC was over 400 µg/mL.
The value for `NC[C@H]1O[C@H](O[C@H]2[C@H](O)[C@@H](O[C@H]3O[C@H](CO)[C@@H](O)[C@H](N)[C@H]3O)[C@H](N)C[C@@H]2N)[C@H](O)[C@@H](O)[C@@H]1O` [KANAMYCIN] was 10 µg/mL (≈ 20.6 µM); that for `CC(=O)O[C@@]12C[C@@H](C)[C@@]3(O)[C@@H](C=C(CO)C[C@]4(O)C(=O)C(C)=C[C@@H]34)[C@@H]1C2(C)C` [PROSTRATIN] was over 400 µg/mL.

The record behind these values is ChEMBL document CHEMBL4118025, “ent-Abietane and Tigliane Diterpenoids from the Roots of Euphorbia fischeriana and Their Inhibitory Effects against Mycobacterium smegmatis” (2017).
